Experimental data reported in article PMC3947009 (ACS Chemical Biology, 2013).
pEC50, pKd: −log10 of the molar value. Values joined by “and” are separate entries in the source; they are usually repeats but may differ in a detail not shown here. Identical values can stand only once.

Molecular target: GluA2 LBD (S1S2J, rat GluA2-flop subunit, N754S) (Rattus norvegicus, UniProt P19491, DEL528-650/N775S/S652T/V651G)
Format: biochemical
Method in brief: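 Trypsin-detagged LBD (residues N392-K506/P632-S775, GT linker) from E. coli Origami B(DE3), purified by ion exchange and sizing. Protein 0.017–0.1 mM in 10 mM glutamate, 25 mM NaCl, 25 mM Tris-Cl pH 7, with modulator from DMSO (1 µL per 30 µL); kept at 4 °C; synchrotron SAXS. Dimer fraction fit with monomer/dimer form factors (1FTJ); EC50 from dimerization curves; constants from simultaneous one- or two-site equilibrium fits.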

Row | pEC50 | pKd | fold lower EC50 for dimerization than HFMZ (CYTZ vs HFMZ) | fold lower EC50 for dimerization than TCMZ (CYTZ vs TCMZ) | SMILES
1 | 3.70 to 4.00 | ~5.30 | 20 × | 10 × | NS(=O)(=O)c1cc2c(cc1Cl)NC(C1CC3C=CC1C3)NS2(=O)=O (centres unmarked) [CYTZ, cyclothiazide]
2 | 2.70 to 3.00 | 4.33 and ~4.30 |  |  | NS(=O)(=O)c1cc2c(cc1Cl)NC(C(Cl)Cl)NS2(=O)=O (centres unmarked) [TCMZ, trichlormethiazide]
3 | 2.30 to 2.70 | ~5.30 |  |  | NS(=O)(=O)c1cc2c(cc1C(F)(F)F)NCNS2(=O)=O [HFMZ, hydroflumethiazide]
